From ChEMBL document CHEMBL1649354, “Bioactivity-guided isolation of GABA(A) receptor modulating constituents from the rhizomes of Actaea racemosa” (J Nat Prod, 2010)

Key:
Assay type in all cases: cell-based
Oocyte [1] = assay: Allosteric modulation of alpha1beta2gamma2S GABAA receptor expressed in Xenopus laevis oocytes assessed as stimulation of GABA-induced chloride current at 300 uM by electrophysiology
Procedure, shortened: (§1)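 Two-microelectrode voltage clamp of oocytes. GABA applied at EC3-10 (3-10% of maximal current), set at the start of each experiment. Compound pre-applied for 1 min before GABA. Enhancement taken as (I(GABA+Comp)/IGABA) - 1. Concentration-response data fitted to 1/[1 + (EC50/[Comp])nH]. Mean ± SE from ≥4 oocytes and ≥2 oocyte batches.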

Oocyte [2] = assay: Allosteric modulation of alpha1beta2gamma2S GABAA receptor expressed in Xenopus laevis oocytes assessed as stimulation of GABA-induced chloride current at 100 uM by electrophysiology
Procedure, shortened: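 Two-microelectrode voltage clamp; GABA at EC3-10 (eliciting 3–10% of maximal current, determined at the start of each experiment). Test material applied for 1 min equilibration before GABA, then co-applied. Stimulation calculated as (I(GABA+Comp)/IGABA) − 1 at 100 µM, reported as %. Mean ± SE, n = 4–7 oocytes, at least two oocyte batches; oocytes with currents >3 µA discarded.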

[3] = (§2) Allosteric modulation of alpha1beta2gamma2S GABAA receptor expressed in Xenopus laevis oocytes assessed as stimulation of GABA-induced chloride current by electrophysiology; conditions: Oocyte; procedure, shortened: as §1
Oocyte [4] = assay: as §2; procedure, shortened: as §1

Structure (SMILES)	Activity (Oocyte [1])	Activity (Oocyte [2])	EC50 [3]	Activity (Oocyte [4])
CC(=O)O[C@@H]1C[C@@]23C[C@@]24CC[C@H](O[C@@H]2OC[C@@H](O)[C@H](O)[C@H]2O)C(C)(C)[C@@H]4CC[C@H]3[C@]2(C)C[C@@H]3O[C@]4(C[C@@H](C)[C@@H]3[C@@]12C)O[C@H](O)[C@@]1(C)O[C@@H]41 [ACTEIN]	378%	305%	36 µM	Dose-dependent effect
C[C@@H]1C[C@@H]2O[C@@]3(O[C@@H]2C(C)(C)O)[C@H](O)[C@@]2(C)[C@@H]4CC[C@H]5C(C)(C)[C@@H](O)CC[C@@]56C[C@@]46CC[C@]2(C)[C@@H]13	–	104%	–	–
CC(=O)OC(C)(C)[C@H]1O[C@@]23O[C@H]1C[C@@H](C)[C@@H]2[C@@]1(C)CC[C@@]24C[C@@]25CC[C@H](O[C@@H]2OC[C@H](O)[C@H](O)[C@H]2O)C(C)(C)[C@@H]5CC[C@H]4[C@]1(C)[C@H]3O	289%	271%	26 µM	Dose-dependent effect
CC(=O)O[C@H](C[C@@H](C)[C@H]1C(=O)[C@H](O)[C@@]2(C)[C@@H]3CC[C@H]4C(C)(C)[C@@H](O[C@@H]5OC[C@@H](O)[C@H](O)[C@H]5O)CC[C@@]45C[C@@]35CC[C@]12C)[C@H]1OC1(C)C	1950%	1690%	27 µM	Dose-dependent effect
C[C@@H]1C[C@@H]2O[C@@]3(O[C@@H]2C(C)(C)O)[C@H](O)[C@@]2(C)[C@@H]4CC[C@H]5C(C)(C)[C@@H](O[C@@H]6OC[C@@H](O)[C@H](O)[C@H]6O)CC[C@@]56C[C@@]46CC[C@]2(C)[C@@H]13	256%	189%	28 µM	Dose-dependent effect
CC(=O)O[C@H](C[C@@H](C)[C@H]1C(=O)[C@H](O)[C@@]2(C)[C@@H]3CC[C@H]4C(C)(C)[C@@H](O)CC[C@@]45C[C@@]35CC[C@]12C)[C@H]1OC1(C)C	–	64%	–	–
CC(=O)O[C@@H]1C[C@@]23C[C@@]24CC[C@H](O)C(C)(C)[C@@H]4CC[C@H]3[C@]2(C)C[C@@H]3O[C@]4(C[C@@H](C)[C@@H]3[C@@]12C)O[C@H](O)[C@@]1(C)O[C@H]41	–	126%	–	–
